# According to publication PMC2141641 (The Journal of Cell Biology, 1997):
# B1: FP298-439: control fusion protein unable to bind TSP-1 spanning CD36 amino acids 298–439 (protein)
# chain: KAFASPVENPDNYCFCTEKIISKNCTSYGVLDISKCKEGRPVYISLPHFLYASPDVSEPIDGLNPNEEEHRTYLDIEPITGFTLQFAKRLQVNLLVKPSEKIQVLKNLKRNYIVPILWLNETGTIGDEKANMFRSQVTGKIN
# modifications: left off: GST, end not stated, kept
# Tests used:
# [1] = test system: CD36–GST fusion protein FP298-439; set-up: species or system human; conditions: 125I–TSP-1 20 μg/ml; equal to binding in the presence of 5 mM EDTA; n = 5
# Method in brief: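 GST–CD36 fusion protein was coated overnight at 4°C at 10 μg/ml in carbonate buffer, pH 9.8 (200–280 ng/well). Wells were washed with TBS-T and blocked with TBS-T/0.5% BSA. 125I–TSP-1 (20 μg/ml; 0.5–1 mCi/mg) in TBS-T was incubated 2 h at 22°C. Wells were washed and bound counts measured by gamma counting. 5 mM EDTA defined nonspecific binding.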
# [2] = test system: Bovine adrenal capillary endothelial cells (BCECs); test: Endothelial cell migration assay, BCECs; assay type: cell-based; conditions: TSP-1 2 nM; fusion protein preincubated 2 h at 4°C; migration 4 h at 37°C
# Method in brief: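 Bovine adrenal capillary cells (DME, 10% donor calf serum, 1% endothelial mitogen; passage 15) were starved overnight in DME/0.1% BSA. 3 × 10^4 cells/well were attached 2 h at 37°C to a gelatinized membrane in an inverted Boyden chamber, then reinverted. GST–CD36 fusion proteins were preincubated with 2 nM TSP-1, warmed to room temperature, and added to the top wells. Migration to bFGF ran 4 h at 37°C. Migrated cells/10 high-power fields counted; normalized to bFGF minus background.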
# TSP-1 = conditions: ref Pearce et al., 1995; cited from earlier work
molecule,measurement,setting,value
B1,TSP-1 binding to immobilized fusion protein (in words),[1],only background binding
same,block of TSP-1 inhibition of bFGF-induced migration,[2],ineffective
same,binding of fusion protein to TSP-1,TSP-1,unable to bind TSP-1
